Active and inactive are the calls of the source. The rule behind the calls is not given here.
Experiments:
[1] = target: Mu-type opioid receptor (Homo sapiens) (UniProt P35372); test: Antagonist activity at human mu opioid receptor expressed CHO cells assessed as inhibition of [35S]-GTP[gammaS] binding at 10 uM; format: cell-based
In short: (§1)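 Antagonism of [³⁵S]GTPγS binding stimulated by DAMGO (μ), DPDPE (δ) or U69,593 (κ) in CHO cells expressing the human receptor, tested at 10 μM.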

[2] = target: Delta-type opioid receptor (Homo sapiens) (UniProt P41143); test: Antagonist activity at human delta opioid receptor expressed CHO cells assessed as inhibition of [35S]-GTP[gammaS] binding at 10 uM; format: functional, cell-based; in short: as §1
Sequence of Delta-type opioid receptor (Homo sapiens) (P41143 whole entry): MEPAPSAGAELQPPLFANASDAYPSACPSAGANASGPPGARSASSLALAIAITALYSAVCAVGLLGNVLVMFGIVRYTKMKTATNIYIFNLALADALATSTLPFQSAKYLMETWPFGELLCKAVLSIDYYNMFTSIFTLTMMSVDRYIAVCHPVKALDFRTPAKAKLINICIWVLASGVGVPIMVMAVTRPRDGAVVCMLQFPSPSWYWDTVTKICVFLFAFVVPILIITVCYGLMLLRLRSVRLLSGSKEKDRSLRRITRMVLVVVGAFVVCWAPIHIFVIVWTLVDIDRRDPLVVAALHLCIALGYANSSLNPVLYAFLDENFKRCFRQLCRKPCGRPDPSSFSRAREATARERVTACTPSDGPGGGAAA

[3] = target: Mu-type opioid receptor (Homo sapiens) (UniProt P35372); test: Agonist activity at human mu opioid receptor expressed CHO cells assessed as inhibition of [35S]-GTP[gammaS] binding at 10 uM; format: cell-based
In short: (§2)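 Single-point screen at 10 μM for intrinsic agonist activity in a [³⁵S]GTPγS binding assay, using membranes from CHO cells overexpressing the human μ, κ or δ opioid receptor.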

[4] = target: Kappa-type opioid receptor (Homo sapiens) (UniProt P41145); test: Agonist activity at human kappa opioid receptor expressed CHO cells assessed as inhibition of [35S]-GTP[gammaS] binding at 10 uM; format: functional, cell-based; in short: as §2
Sequence of Kappa-type opioid receptor (Homo sapiens) (P41145 whole entry): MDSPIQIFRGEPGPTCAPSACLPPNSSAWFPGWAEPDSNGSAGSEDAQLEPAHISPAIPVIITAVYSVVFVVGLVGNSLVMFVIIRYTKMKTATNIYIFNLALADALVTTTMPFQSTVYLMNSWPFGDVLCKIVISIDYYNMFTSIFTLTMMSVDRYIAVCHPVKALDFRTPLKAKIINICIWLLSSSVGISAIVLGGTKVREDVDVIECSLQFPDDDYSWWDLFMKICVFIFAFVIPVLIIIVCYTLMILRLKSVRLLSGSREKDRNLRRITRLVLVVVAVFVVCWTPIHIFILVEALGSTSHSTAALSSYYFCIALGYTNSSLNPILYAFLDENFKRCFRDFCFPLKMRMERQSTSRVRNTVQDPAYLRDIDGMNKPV

[5] = target: Delta-type opioid receptor (Homo sapiens) (UniProt P41143); test: Agonist activity at human delta opioid receptor expressed CHO cells assessed as inhibition of [35S]-GTP[gammaS] binding at 10 uM; format: functional, cell-based; in short: as §2
Homo sapiens [6] = species on record: Homo sapiens; test: Selectivity, ratio of Ke for human delta opioid receptor to ratio of Ke for human kappa opioid receptor
In short: (§3)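 Agonist-stimulated [³⁵S]GTPγS binding in CHO cells overexpressing the human receptor, stimulated by DAMGO (μ), DPDPE (δ) or U69,593 (κ). Agonist concentration–response curves were run with or without a fixed test concentration, using at least two test concentrations. Ke = [L]/(DR − 1) was calculated only when the agonist EC₅₀ shifted at least 4-fold. Values are mean ± SE from at least three experiments, and selectivity comes from the Ke values.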

[7] = target: Kappa-type opioid receptor (Homo sapiens) (UniProt P41145); test: Antagonist activity at human kappa opioid receptor expressed CHO cells assessed as inhibition of [35S]-GTP[gammaS] binding at 10 uM; format: functional, cell-based; in short: as §1
Homo sapiens [8] = species on record: Homo sapiens; test: Selectivity, ratio of Ke for human mu opioid receptor to ratio of Ke for human kappa opioid receptor; in short: as §3
Mus musculus [9] = species on record: Mus musculus; test: Analgesic activity in mouse assessed as antagonism of morphine-induced antinociception by writhing test; format: functional
Mus musculus [10] = species on record: Mus musculus; test: Analgesic activity in mouse assessed as antagonism of U50488-induced antinociception by writhing test; format: functional
[11] = target: Delta-type opioid receptor (Homo sapiens) (UniProt P41143); test: Agonist activity at human delta opioid receptor expressed CHO cells assessed as inhibition of [35S]-GTP[gammaS] binding; format: functional, cell-based
In short: (§4)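 Agonist concentration–response in a [³⁵S]GTPγS binding assay at human δ receptor in CHO cells, using eight concentrations chosen to define the upper and lower asymptotes. EC₅₀ and Emax were calculated, with Emax given as a percentage of the maximum for DPDPE run on the same plate. Values are mean ± SE from at least three independent experiments.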

[12] = target: Delta-type opioid receptor (Homo sapiens) (UniProt P41143); test: Agonist activity at human delta opioid receptor expressed CHO cells assessed as inhibition of [35S]-GTP[gammaS] binding relative to DPDPE maximal response; format: functional, cell-based; in short: as §4

Sequence of Mu-type opioid receptor (Homo sapiens) (P35372 whole entry): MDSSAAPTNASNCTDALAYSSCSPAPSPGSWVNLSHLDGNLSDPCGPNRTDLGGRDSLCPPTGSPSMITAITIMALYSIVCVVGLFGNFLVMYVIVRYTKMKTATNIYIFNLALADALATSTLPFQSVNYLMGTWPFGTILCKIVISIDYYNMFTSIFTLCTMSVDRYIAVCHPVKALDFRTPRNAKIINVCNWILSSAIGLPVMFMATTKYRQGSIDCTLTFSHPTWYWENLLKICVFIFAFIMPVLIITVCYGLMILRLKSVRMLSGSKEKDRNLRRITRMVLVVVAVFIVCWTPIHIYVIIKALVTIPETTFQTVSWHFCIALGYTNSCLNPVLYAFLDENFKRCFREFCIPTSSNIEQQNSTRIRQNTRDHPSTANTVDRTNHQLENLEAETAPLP

Compound | Activity [1] | Activity [3] | Activity [4] | Activity [5] | Activity [7] | further results
CN1CCC(c2cccc(O)c2)CC1 | inactive | inactive | inactive | inactive |  | Activity [2]: inactive
Oc1cccc(C2CCN(CCCc3ccccc3)CC2)c1 | inactive |  |  |  | inactive | Ratio Ke (Homo sapiens [6]): 72; Ratio Ke (Homo sapiens [8]): 13
CC1CN(CCCc2ccccc2)CCC1c1cccc(O)c1 (configuration not stated) | inactive |  |  |  | inactive | 
C[C@H]1CN(CCCc2ccccc2)CC[C@@]1(C)c1cccc(O)c1 |  |  |  |  |  | AD50 (Mus musculus [9]): 0.28 mg/kg
C[C@H]1CN(C)CC[C@@]1(C)c1cccc(O)c1 |  | inactive | inactive | inactive |  | AD50 (Mus musculus [9]): 0.74 mg/kg; AD50 (Mus musculus [10]): >5 mg/kg
CN1CCN(c2cccc(O)c2)CC1 |  | inactive | inactive | inactive | inactive | 
CN1CCC(C)(c2cccc(O)c2)CC1 |  |  |  |  |  | ED50 [11]: 8.3 µM; Emax [12]: 64%; ED50 (Mus musculus [9]; Mus musculus): 3.4 mg/kg
Oc1cccc(N2CCN(CCCc3ccccc3)CC2)c1 |  | inactive | inactive | inactive |  | 
C[C@H]1CN(CCCc2ccccc2)CCN1c1cccc(O)c1 |  | inactive | inactive | inactive |  | 
CC1(c2cccc(O)c2)CCN(CCCc2ccccc2)CC1 | inactive |  |  |  | inactive | 
CC1CN(C)CCC1c1cccc(O)c1 (configuration not stated) |  |  |  |  |  | Activity [2]: inactive
C[C@H]1CN(C)CCN1c1cccc(O)c1 |  | inactive | inactive | inactive |  | Activity [2]: inactive
